XBP1 UPR activ: adaptive UPR (XBP1) activation. 330,000 compounds, 0.33% hits. CHO-XBP1 luciferase reporter, IRE1-XBP1 UPR activation, luminescence; percent of tunicamycin response, DMSO as zero. activation, % at 20 µM;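 active = versus positive control, 20 µM dose yields 30% or more activation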
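Assay system: CHO-XBP1 luciferase reporter cells; Schedule: 6 h treatment, 37 °C; Detection: glow luminescence from Steady-Glo reagent; Benchmarks: high control tunicamycin 10 µg/mL final, low control DMSO vehicle only.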
GAA850 FXN act: increases GAA850 frataxin promoter reporter activity. activation, % at 6 µM. 360,000 compounds, 0.56% hits. HEK293 lucGAA850 FXN promoter luciferase reporter, 24 h; percent of 10 µM SAHA response;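 active = activation above the average of all compounds screened plus 3 SD, cutoff fixed separately per campaign, cut at about 7.5% in these data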
UPR CHOP act: apoptotic UPR (CHOP) activation; activation, % at 10 µM; CHO-CHOP luciferase reporter, luminescence; percent of tunicamycin response over DMSO baseline; 330,000 compounds, 0.34% hits;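 active = at 10 µM dose, activation of 40% or more, normalized to positive control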
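Assay system: CHO-CHOP cells, stable luciferase reporter of PERK-eIF2a-CHOP signalling / Buffer or medium: F12 plus 10% serum / Compound dosing: one dose, 10 µM in 0.5% DMSO / Times: 6 h compound treatment, 37 °C / Technique: luciferase luminescence / Read-out: % reporter activation, DMSO baseline versus tunicamycin full activation / Benchmarks: tunicamycin and DMSO controls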
CHOP inhibitor: blocks CHOP induction under ER stress; inhibition, % at 10 µM; CHO-K1 CHOP-promoter luciferase, tunicamycin-induced, 15-18 h; 220,000 compounds, 3.8% hits; AID 2732;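 active = compounds that reduced the stress-induced luciferase reporter signal by more than about 70% of percent inhibition, limit read from the data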
Hits are given with their value; – = inactive; · = not tested or not shown. This is one part of a sample in which hits are shown more often than they occur.

SMILES	XBP1 UPR activ	GAA850 FXN act	UPR CHOP act	CHOP inhibitor
O=C(NC(=S)NNC(=O)c1cccs1)c1ccccc1	–	–	–	·
COc1ccc(C#CC2=CC(=O)CC(C)(C)C2)cc1	·	–	·	·
COc1ccc(C)cc1NCC(=O)Nc1ccc(C(C)(C)C)cc1	–	–	–	70.3
CC(C)c1ccc(S(=O)(=O)N2CCN(CC(=O)c3ccc(O)c(O)c3)CC2)cc1	–	–	–	·
O=C(NCC1OCCc2ccccc21)c1ccc(NC(=O)c2ccccc2Cl)cc1 (centres undefined)	–	–	–	–
CS(=O)(=O)c1ccc2nc(NC(=O)Nc3cccc(Cl)c3)sc2c1	–	–	–	92.3
COCCCN(Cc1cc(OC)c(OC)c(OC)c1)C(=S)Nc1cccc(SC)c1	·	–	·	·
CCOC(=O)c1c(C)[nH]c(C(=O)OCC(=O)Nc2cc(Cl)ccc2OC)c1C	–	–	–	78
Cc1ccc(C(=O)/C=C/c2c[nH]c3ccccc23)cc1	–	–	–	81
COC(=O)c1cc2sccc2n1CC(=O)Nc1cccc(SC)c1	–	–	–	85.2
CCCSc1nc2c(cnn2-c2ccc(F)cc2)c(=O)[nH]1	–	–	–	79.0
Cc1cc(NS(=O)(=O)c2ccc(NC(=O)c3ccccc3C)cc2)no1	–	–	–	·
CC1(C)SC(=S)N(NC(=O)Nc2cccc3ccccc23)C1N(O)C(=O)Nc1ccccc1 (centres undefined)	–	–	–	100.4
COc1cc(NC(=O)c2csc(N)n2)cc(C(=O)Nc2cccc(C(F)(F)F)c2)c1	–	–	–	79
CC1=C(C(=O)N2CCOCC2)CC(CC(=O)NC2CCCC2)C(=O)N1CCCN1CCCC1=O (centres undefined)	·	–	·	·
O=C(Nc1ccccc1)Nc1cccc(Cl)c1	–	–	–	95.0
COc1cc(C)ccc1S(=O)(=O)NC(=O)Cn1nnc(COc2ccc3c(c2)CCCC3)c1C	·	–	·	·
O=C(CN(Cc1ccccc1)S(=O)(=O)c1ccccc1)N/N=C/c1ccc([N+](=O)[O-])cc1	–	–	–	96
NC(=O)CC(NC(=O)Cc1cccc2ccccc12)c1ccc(NCCc2ccccc2F)c([N+](=O)[O-])c1 (centres undefined)	–	–	–	91
CCCN(CC(=O)Nc1cccc(Br)c1)CC(=O)Nc1ccc(F)c(F)c1F	–	–	–	79.1
CCC(C)c1ccc(NC(=S)NCCn2cc(Cl)cn2)cc1 (centres undefined)	–	–	–	–
N#Cc1cc(-c2ccccc2)nc(Oc2ccc(Cl)cc2)n1	–	–	–	71
Cc1ccc(Sc2nc3c(c(=O)[nH]c(=O)n3C)n2CCc2ccccc2)cc1	–	–	–	95
O=C1C2C3C=CC(C3)C2C(=O)N1c1cccc(-c2nc3ccccc3o2)c1 (centres undefined)	–	–	–	–
O=S(=O)(NC1CCCC1)c1ccc(S(=O)(=O)N2CCc3ccccc32)cc1	–	–	–	85.8
SMILES	XBP1 UPR activ	GAA850 FXN act	UPR CHOP act	CHOP inhibitor
CCCCOC(=O)c1ccc(NC(=O)/C=C/c2cccs2)cc1	–	–	–	75
CC1(C(=O)Nc2ccc(Cl)cc2)Cc2c(-c3cccc(C(F)(F)F)c3)ccnc2O1 (centres undefined)	·	–	·	·
CCCn1c(SC(C)C(=O)NC2CCCC(C)C2C)n[nH]c1=O (centres undefined)	·	–	·	·
CCOc1ccc(NC(=O)CNc2ccc(C)cc2Cl)cc1	–	–	–	90.8
COc1ccc(-c2[nH]n(-c3ccc([N+](=O)[O-])cc3)c(=O)c2C=NCC2CCCO2)cc1 (centres undefined)	–	–	–	–
Cc1ccc(S(=O)(=O)CCC(=O)OCC(=O)Nc2cccc(S(=O)(=O)N3CCCCC3)c2)cc1	·	–	·	·
Cc1cc(C(C)(C)C)oc1C(=O)N(CC(=O)NC1CCCC1)c1cccc(C(F)(F)F)c1	–	–	–	83
CCOC(=O)c1ccc(NC(=O)c2nc[nH]c2C(=O)N2CCc3ccccc3C2)cc1	–	–	–	72
COc1cc2c(cc1OC)C(=NO)CCCC2	·	–	·	·
COc1ccc(-c2cc(CCCC(=O)N3CCN(c4ccc(OC)cc4)CC3)no2)cc1	–	–	–	95
O=C(O)CSCC(=O)Nc1cc(C(F)(F)F)ccc1Cl	–	–	–	–
OC[C@@H]1CN(Cc2ccncc2)C[C@H](n2cnc3c(N4CCOCC4)ncnc32)O1	·	–	·	·
Cc1nnc(SCC(=O)Nc2ccc(-c3nc4ccccc4s3)cc2)s1	·	–	·	85.9
COC(=O)[C@H]1C[C@H](OC(=O)NC2CC2)[C@@]2(O)CN(S(=O)(=O)c3ccc(C)cc3)CC2[C@H]1C(=O)OC (some centres undefined)	·	–	·	·
Cc1ccc(NC(=O)Cn2cncc2-c2ccc([N+](=O)[O-])cc2)cc1C	–	–	–	81.4
Cc1cc2cc(C)c(NCCNC(=O)c3ccccc3)nc2cc1C	–	–	–	90.0
O=C(COc1ccc(Br)cc1Br)NC(=O)NC1CCCC1	–	–	–	87
COc1cc(/C=C/[N+](=O)[O-])ccc1OC(=O)/C=C/c1ccc(F)cc1	–	8.7	–	·
CC(/C=N/Nc1nc(N2CCCCC2)nc(N2CCCCC2)n1)=C\c1ccccc1	–	–	–	72.7
O=C(COc1cccc2ccccc12)N1c2ccccc2CCc2ccccc21	–	–	–	74
O=C(N/N=C/c1ccco1)C1CC1c1ccccc1 (centres undefined)	–	–	–	–
COc1cc(/C=N/N=C(/N)c2nonc2N)cc(Br)c1OCc1cccc(C)c1	–	–	–	71.4
O=C(C(Cc1ccccc1)n1cccc1)N1CCN(c2ccccc2)CC1 (centres undefined)	–	–	–	78.2
O=C(NCCc1ccccc1)C(c1cccs1)N(C(=O)CCl)c1ccc(Cl)cc1 (centres undefined)	–	–	–	111
CCOC(=O)c1ccc(NC(=O)c2n[nH]c(=O)c3ccccc23)cc1	–	–	–	–
SMILES	XBP1 UPR activ	GAA850 FXN act	UPR CHOP act	CHOP inhibitor
COc1ccc(Cl)cc1S(=O)(=O)N1CCN(Cc2ccc3c(c2)OCO3)CC1	–	–	–	73
O=[N+]([O-])c1ccccc1CNC(Cc1ccccc1)c1ccccc1 (centres undefined)	–	–	–	80
COCCn1c(C)cc(C2=NNC(=Nc3ccc(Cl)cc3Cl)SC2)c1C	–	–	–	–
CCOC(=O)C(C)Oc1cccc2c(=O)n(CC(=O)Nc3cccc(OC)c3)ccc12 (centres undefined)	–	–	–	–
Cc1ccc2nc(NC(=O)CCNS(=O)(=O)c3cccs3)sc2c1	–	–	–	73.3
COc1cc(/C=N/N(C)C)cc(Br)c1O	–	–	–	–
COC(=O)C[C@H]1C[C@H]2c3cc(NC(=O)Nc4ccc(C(F)(F)F)cc4)ccc3O[C@H]2[C@@H](CO)O1	·	–	·	·
CCCCCc1nc2c(=O)n(C)c3ccccc3c2o1	–	–	–	–
CCCC(=O)Nc1ccc(C(=O)Nc2cc(C(F)(F)F)ccc2Cl)cc1	–	–	–	73
COc1ccc2nc(NC(=O)CSc3nc4ccccc4o3)sc2c1	–	–	–	72

Screens as filed in PubChem BioAssay.
